Sampled rows, rich in hits. Any-hit rate of the full collection: about 3.8%.
MrgX1 allo act: human MrgX1 positive allosteric modulation, primary screen | Q96LB2 | MrgX1-HEK293, Fluo-4 calcium flux, FDSS; stronger effect = higher value | B-score at 10 µM | actives 0.63% (n = 310,000);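 active = plate-corrected calcium response at least 3 library SD above typical, normal starting fluorescence, not activating the receptor alone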;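 also: compound read alongside a low EC10 to EC30 dose of BAM8-22 agonist; peak minus trough fluorescence over baseline measured at the second addition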
Target sequence (Q96LB2 whole entry, looked up): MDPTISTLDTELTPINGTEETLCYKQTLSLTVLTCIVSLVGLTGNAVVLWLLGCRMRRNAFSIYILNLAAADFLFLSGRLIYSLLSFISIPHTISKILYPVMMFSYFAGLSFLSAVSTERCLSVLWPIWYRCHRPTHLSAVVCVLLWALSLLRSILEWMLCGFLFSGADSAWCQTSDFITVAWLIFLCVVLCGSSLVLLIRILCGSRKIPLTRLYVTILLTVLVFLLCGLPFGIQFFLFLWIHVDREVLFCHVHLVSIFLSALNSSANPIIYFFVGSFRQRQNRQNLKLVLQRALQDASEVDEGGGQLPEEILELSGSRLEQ
MrgX1 antagonist: human MrgX1 receptor antagonism, primary screen. Q96LB2. actives 1.3% (n = 310,000). MRGX1-HEK293 calcium flux, Fluo-4, BAM8-22 antagonism; stronger effect = lower value. B-score at 10 µM;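 active = calcium-response B-score plate-corrected more than 3 library SD below zero, starting fluorescence within 5 deviations, no agonist response on first addition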;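 also: peak minus trough fluorescence over baseline after final BAM8-22 challenge near maximal dose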
MrgX1 agonist: human MrgX1 receptor agonism, primary screen | B-score at 10 µM | AID 588627 | Q96LB2 | actives 0.44% (n = 310,000) | MrgX1-HEK293 cells, Fluo-4 calcium fluorescence, agonist mode; stronger effect = higher value;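 active = calcium response B-score plate-corrected fluorescence ratio at least 3 library SD, with starting fluorescence B-score inside 5 SD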
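Test system: Stable human MrgX1 HEK293 cell line | Schedule: Overnight plating before 1 h dye loading | Read-out basis: Baseline-normalised fluorescence change ratio, B-scored | Detection: Kinetic calcium dye fluorescence, Fluo-4 NW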
Hep lipid drop: hepatic lipid droplet formation modulation | AML12 mouse hepatocytes, oleate lipid droplets, BODIPY imaging | inhibition, % at 6.5 µM | actives 0.4% (n = 240,000);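 active = lipid droplet intensity inhibited by at least 50%, with more than 500 cells counted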
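Material – AML12 mouse liver cells · Also added – oleate loading, 100 µM · Compound dosing – 6.5 µM single-point dosing · Times – overnight treatment with compound plus oleate · Measured by – fluorescence imaging, 20x objective, two fields per well · Read-out – percent inhibition of filter-corrected integrated lipid droplet intensity per well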
RGS4 block: inhibitors of human RGS4 | HEK293 M3R/RGS4 inducible, Fluo-4 calcium flux; stronger effect = higher value; triggered by carbachol at its EC20 | B-score at 10 µM | actives 0.45% (n = 310,000) | AID 463165;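 active = B-score, a plate-corrected calcium signal, over three deviations above library mean, with baseline fluorescence within five deviations of library mean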;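 also: RGS4 expression induced by doxycycline in cells with stable M3 receptor; B-score is computed from the integrated fluorescence ratio over baseline after carbachol; higher B-score means a larger calcium signal and so more RGS4 inhibition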
Target sequence (P49798 whole entry, looked up): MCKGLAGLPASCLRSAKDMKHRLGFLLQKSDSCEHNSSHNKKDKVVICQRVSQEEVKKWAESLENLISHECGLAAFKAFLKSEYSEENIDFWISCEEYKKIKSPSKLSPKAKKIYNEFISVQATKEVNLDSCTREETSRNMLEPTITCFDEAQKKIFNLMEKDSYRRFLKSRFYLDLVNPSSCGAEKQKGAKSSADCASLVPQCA
RGS4 act: RGS4 potentiation or activation; HEK293 M3R/inducible RGS4, carbachol calcium flux Fluo4; stronger effect = lower value; B-score at 10 µM; actives 0.92% (n = 310,000); AID 463111;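 active = B-score of the integrated calcium signal more than 4 SD below the library mean, with starting fluorescence not abnormally high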;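 also: negative B-score means reduced calcium response which marks RGS4 activation or potentiation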
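Test system: HEK293 cells with stable M3R and inducible RGS4; also added: carbachol at ECmax as muscarinic agonist stimulus; schedule: dye loading 30 min 37 °C, buffer rest 30 min RT; technique: kinetic calcium fluorescence imaging with Fluo4-AM dye, 2 µM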
RGS4 act valid: RGS4 activation, validation assay; shares compounds with RGS4 act; HEK293 M3R/RGS4 inducible, carbachol calcium flux Fluo4; inhibition, % at 10 µM; actives 89% (n = 1,100);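 active = inhibition above 3 SD of the buffer control wells, cut at about 41% in these data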;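 also: signal is the integrated peak-minus-minimum Fluo4 fluorescence over baseline ratio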
RGS4 act ctr: RGS4 activator counter-screen hit in non-induced cells. shares compounds with RGS4 act. HEK293 M3R non-induced RGS4, Fluo4 calcium flux; after carbachol challenge at its EC90. inhibition, % at 10 µM. actives 82% (n = 1,100). AID 602283;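 active = inhibition exceeding 3 SD of buffer-only control wells, cut at about 26% in these data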;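 also: percent drop in integrated peak-minus-baseline over baseline Fluo4 ratio after carbachol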
MrgX1 antag conf: human MrgX1 receptor antagonism, re-confirmation screen; shares compounds with MrgX1 antagonist; MrgX1-HEK293, BAM8-22 calcium flux, Fluo-4; stronger effect = lower value; remaining BAM8-22 calcium response % of control (stronger effect = lower value), % at 10 µM; actives 19% (n = 2,300);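 active = remaining agonist calcium response no higher than 100% minus 3 SD of agonist-only control wells, with starting fluorescence near control levels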;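 also: agonist BAM8-22 given at a near maximal EC90 to ECmax level; peak minus minimum fluorescence divided by baseline after agonist addition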
HEK293 Ca flux: activity in parental HEK293 cells lacking MrgX1; actives 2% (n = 4,000); AID 624111; shares compounds with MrgX1 antagonist; fluorescence ratio F(max-min)/F0 at 10 µM; Fluo-4 calcium fluorescence, FDSS;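 active = duplicate-averaged calcium fluorescence ratio at least three times the standard deviation of buffer wells, a nonspecific response in parental cells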
HEK293 Ca counter: activity in parental HEK293 cells without MrgX1. shares compounds with MrgX1 antagonist. parental HEK293 calcium flux, Fluo-4 fluorescence ratio; stronger effect = higher value. fluorescence ratio F(max-min)/F0 at 10 µM. actives 0.4% (n = 4,000);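 active = calcium fluorescence ratio, averaged over duplicates, at least 3 SD of the buffer-well ratio, meaning a nonspecific response in receptor-free cells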;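 also: untransfected parental HEK293 lacking MrgX1 used as counterscreen for MrgX1 allosteric activators; fluorescence change taken during the second addition on a kinetic imager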
HEK293 Ca cntr2: MrgX1 activator counter-screen hit in parental HEK293 cells. actives 8.7% (n = 4,000). shares compounds with MrgX1 antagonist. Fluo-4 calcium fluorescence (FDSS); stronger effect = higher value. fluorescence ratio F(max-min)/F0 at 10 µM. AID 624115;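 active = calcium fluorescence ratio at least three times the spread of buffer wells, meaning a non-specific response in parental cells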
Numbers stand for hits.

`COc1ccc(Nc2nnc(-c3ccc(O)cc3)c3ccccc23)cc1` gave MrgX1 allo act inactive, MrgX1 antagonist -8.4, MrgX1 agonist inactive, Hep lipid drop inactive, RGS4 block inactive, RGS4 act -9.3, RGS4 act valid 82, RGS4 act ctr 43, MrgX1 antag conf inactive, HEK293 Ca flux inactive, HEK293 Ca counter 54 and HEK293 Ca cntr2 inactive.
For Cc1ccc(-c2csc(N/N=C/c3ccco3)n2)cc1 the results were MrgX1 allo act inactive, MrgX1 antagonist inactive, MrgX1 agonist inactive, RGS4 block inactive and RGS4 act inactive.
Screening Cc1cc(N2CCCCC2)nc2ccc(NC(=O)c3ccc(Br)o3)cc12 returned MrgX1 allo act inactive, MrgX1 antagonist -6.88, MrgX1 agonist inactive, Hep lipid drop inactive, RGS4 block inactive, RGS4 act -7.73, RGS4 act valid 71.5, RGS4 act ctr 83.8, MrgX1 antag conf inactive, HEK293 Ca flux inactive, HEK293 Ca counter inactive and HEK293 Ca cntr2 inactive.
For CCCCCc1ccc(CC(=O)N2CCOCC2)cc1 the results were MrgX1 allo act inactive, MrgX1 antagonist inactive, MrgX1 agonist inactive, Hep lipid drop inactive, RGS4 block inactive and RGS4 act inactive.
CC(C)(C)c1ccc(C(=O)C2CCCN(C(=O)CCn3cncn3)C2)cc1 (stereo not drawn) was read as MrgX1 allo act inactive, MrgX1 antagonist inactive, MrgX1 agonist inactive, Hep lipid drop inactive, RGS4 block inactive and RGS4 act inactive.
For COc1ccccc1C(=O)Nc1nc(-c2ccc(S(=O)(=O)N3CCOCC3)cc2)cs1 the results were MrgX1 allo act inactive, MrgX1 antagonist -8.35, MrgX1 agonist inactive, Hep lipid drop inactive, RGS4 block inactive, RGS4 act -9.56, RGS4 act valid 91.5, RGS4 act ctr 58.3, MrgX1 antag conf 51.5%, HEK293 Ca flux inactive, HEK293 Ca counter inactive and HEK293 Ca cntr2 inactive.
Cc1cc(-c2cccs2)c2c(N)c(C(=O)c3ccc4c(c3)OCO4)sc2n1 was read as MrgX1 allo act inactive, MrgX1 antagonist -8.3, MrgX1 agonist inactive, Hep lipid drop inactive, RGS4 block inactive, RGS4 act -7.9, RGS4 act valid 93, RGS4 act ctr 96, MrgX1 antag conf inactive, HEK293 Ca flux 0.65, HEK293 Ca counter inactive and HEK293 Ca cntr2 inactive.
`Cc1ccc(NC(=O)c2[nH]cnc2C(=O)NN)cc1` gave MrgX1 allo act inactive, MrgX1 antagonist inactive, MrgX1 agonist inactive, Hep lipid drop inactive, RGS4 block inactive and RGS4 act inactive.
For CCc1cc2c(=O)c(-c3ccc4c(c3)OCCO4)c(C)oc2cc1OS(C)(=O)=O the results were MrgX1 allo act inactive, MrgX1 antagonist inactive, MrgX1 agonist inactive, Hep lipid drop inactive, RGS4 block inactive and RGS4 act inactive.
For CCOC(=O)c1ccc(NC(=S)N2CCSC2c2ccc(Cl)cc2)cc1 (stereo not drawn) the results were MrgX1 allo act inactive, MrgX1 antagonist -6.27, MrgX1 agonist inactive, Hep lipid drop inactive, RGS4 block inactive, RGS4 act -8.76, RGS4 act valid 93.5, RGS4 act ctr 90.8, MrgX1 antag conf 58.4%, HEK293 Ca flux inactive, HEK293 Ca counter 49.3 and HEK293 Ca cntr2 inactive.
Screening Cc1cc(N/N=C/c2ccccc2)nc(NCc2ccccc2)n1 returned MrgX1 allo act inactive, MrgX1 antagonist inactive, MrgX1 agonist inactive, Hep lipid drop inactive, RGS4 block inactive and RGS4 act inactive.
Screening CCCCc1cc(=O)oc2cc(C)cc(OC(C)C(=O)NC(Cc3c[nH]c4ccc(O)cc34)C(=O)O)c12 (stereo not drawn) returned MrgX1 allo act inactive, MrgX1 antagonist inactive, MrgX1 agonist inactive, Hep lipid drop inactive, RGS4 block inactive and RGS4 act inactive.
O/N=C/c1ccc2cccc(OCc3ccccc3)c2n1 was read as MrgX1 allo act inactive, MrgX1 antagonist inactive, MrgX1 agonist inactive, Hep lipid drop inactive, RGS4 block inactive and RGS4 act inactive.
Screening O=C(O)c1cc([N+](=O)[O-])ccc1N1CCCCC1 returned MrgX1 allo act inactive, MrgX1 antagonist inactive, MrgX1 agonist inactive, Hep lipid drop inactive, RGS4 block inactive and RGS4 act inactive.
Screening Cc1ccc(C)c(-n2c3nc(=O)n(C)c(=O)c-3cc3ccccc32)c1 returned MrgX1 allo act inactive, MrgX1 antagonist inactive, MrgX1 agonist inactive, Hep lipid drop inactive, RGS4 block inactive, RGS4 act -12, RGS4 act valid inactive and RGS4 act ctr inactive.
`COC(=O)c1sc(-c2ccc(C(C)(C)C)cc2)cc1NC(=O)CSCC(=O)O` gave MrgX1 allo act inactive, MrgX1 antagonist -5.3, MrgX1 agonist inactive, Hep lipid drop inactive, RGS4 block inactive, RGS4 act -7.7, RGS4 act valid 75, RGS4 act ctr 84, MrgX1 antag conf inactive, HEK293 Ca flux inactive, HEK293 Ca counter inactive and HEK293 Ca cntr2 inactive.
`Cc1ccc(OCc2ccc(C(=O)N3CCCC3)o2)cc1C` gave MrgX1 allo act inactive, MrgX1 antagonist -5.32, MrgX1 agonist inactive, Hep lipid drop inactive, RGS4 block inactive, RGS4 act -7.88, RGS4 act valid 73.0, RGS4 act ctr 83.8, MrgX1 antag conf 72.6%, HEK293 Ca flux inactive, HEK293 Ca counter inactive and HEK293 Ca cntr2 inactive.
For c1ccc(Cn2c3ccccc3c3nnc(SCCN4CCCCC4)nc32)cc1 the results were MrgX1 allo act inactive, MrgX1 antagonist inactive, MrgX1 agonist inactive, Hep lipid drop inactive, RGS4 block inactive, RGS4 act -11, RGS4 act valid 93 and RGS4 act ctr 90.
Cc1cccc(NS(=O)(=O)c2cc(C(=O)N3CCc4ccccc4C3)ccc2Cl)c1C was read as MrgX1 allo act inactive, MrgX1 antagonist inactive, MrgX1 agonist inactive, RGS4 block inactive, RGS4 act -8.1, RGS4 act valid 82 and RGS4 act ctr 30.

Assay outcomes from PubChem.
